Insulin prom act = TRM-6 insulin promoter activation | TRM-6 cells, insulin promoter eGFP reporter, imaging; plate-scaled: unstimulated 0, stimulated control 100 | activation, % at 2 µM | 130,000 compounds, 0.81% hits;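 active means activation at 2 µM above a set limit, confirmed on inspection of the cell images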;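 further: share of cells whose green reporter signal exceeds an intensity cutoff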
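Test system: human fetal islet-derived TRM-6 cells with tamoxifen-inducible insulin promoter–eGFP reporter; schedule: overnight tamoxifen, then two-day compound incubation at 37 °C; measured by: high-content imaging of fixed cells with Hoechst nuclear stain; evaluation: percent cells above green-intensity threshold, converted to percent activation versus plate controls; control set: stimulated and unstimulated wells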
* marks the source's active call; other numbers are inactive results. The entries come from a sample that favours hits as a whole.

SMILES | Insulin prom act
O=C(CCCn1c(=O)[nH]c2cc(Cl)ccc2c1=O)NCCCN1CCCC1 | -8
CC(C)(C)NC(=O)/C=C/c1ccc(C(F)(F)F)cc1 | 322*
N#CC1=C(N)Oc2n[nH]c(-c3cccs3)c2C1c1ccsc1 (centres undefined) | 324
COCC(C)NC(=O)c1cccc(Cl)c1 (centres undefined) | 0
S=C(NC1CCCC1)N1CCN(c2ccc(Cl)cc2)CC1 | -9
O=c1n(-c2ccccc2)c(=O)n(Cc2ccccn2)n1Cc1ccccn1 | -5
Cc1ccccc1-c1nc(Cc2ccc(Cl)cc2)no1 | 103*
Cn1ncc(Cl)c1C(=O)Nc1sc2c(c1C(N)=O)CCC2 | -14
CN(C)S(=O)(=O)c1ccc(C(=O)Nc2ccc(CCC(=O)N3CCCC3)cc2)cc1 | 449*
Cc1cc2cc(C)c3nnc(SCC(=O)Nc4ccc(S(=O)(=O)N5CCCCC5)cc4)n3c2cc1C | 5
COc1ccc(Cc2nnc(SCC(=O)c3ccc(OC)cc3)o2)cc1 | 42
COC(=O)c1ccccc1N1C(=O)C2C(C1=O)C1C=CC2C12CC2 (centres undefined) | 164*
COc1ccc(F)cc1S(=O)(=O)N1CCCC(C)C1 (centres undefined) | -9
O=C(Cc1nc(-c2ccc([N+](=O)[O-])cc2)cs1)Nc1ccccc1 | 193*
COc1ccc(C2NC(=S)NC(O)(C(F)(F)F)C2C(=O)c2cccs2)cc1 (centres undefined) | -9
Cc1cc(C)c(NC(=O)CSc2nnc(-c3ccncc3)n2Cc2ccco2)c(Cl)c1 | -3
N#Cc1nc(-c2ccco2)oc1N1CCC(Cc2ccccc2)CC1 | 3
O=C(O)CCC(=O)NNC(=O)CCC(=O)NCc1ccccc1 | 0
S=c1[nH]nc(-c2ccco2)n1Cc1ccccc1 | 407*
CCOC(=O)NC(c1ccccc1)C1CCCCC1=O (centres undefined) | -8
Cc1ccc(NC(=O)CCSCCC(=O)Nc2ccc(C)c(C)c2)cc1C | 3
Cc1ccccc1C(=O)Oc1cc(N)n(S(=O)(=O)c2ccccc2)n1 | -3
CCOC(=O)c1c(C)c(C(=O)N(C)C2CCCCC2)c(C)n1C | 9
CCN1CCCc2cc(CN(CCN3CCOCC3)C(=S)Nc3ccccc3C)ccc21 | -8
CC(=O)/C(=C/c1ccc(N(C)C)cc1)C(=O)c1ccccc1 | 6
SMILES | Insulin prom act
CC(C)CCNC(=O)CN(Cc1ccc2c(c1)OCO2)C(=O)Cn1nnc(-c2cccs2)n1 | 0
CCS(=O)(=O)N1CCCC(C(=O)NCCc2ccccc2)C1 (centres undefined) | -6
C/C(Cc1ccccc1)=N\NC(=O)CNC(=O)c1ccc(C(C)(C)C)cc1 | 0
O=C(NNC(=O)C1CC(c2cccs2)=NO1)NC1CCCCC1 (centres undefined) | 107
Cc1ccc(NC(=O)c2ccncc2)cc1[N+](=O)[O-] | 2
CCCC(=O)Nc1ccc(Cl)c(NC(=O)C(C)(C)C)c1 | 790*
CN(C)c1ccc(/C=C/c2cc[n+](C)cc2)cc1 | 174*
O=C(c1cc(Sc2cccc(Cl)c2)nc2ccccc12)N1CCN(c2ccccn2)CC1 | 136
CCc1ccccc1N(CC(=O)NCc1ccco1)C(=O)c1snc(C(N)=O)c1N | 164*
COc1ccc(/C=N/n2c(N)nc3ccccc32)cc1OC | -75
CCN(C(=O)COC(=O)/C=C/c1ccc(O)c(OC)c1)C1CCS(=O)(=O)C1 (centres undefined) | -10
Cc1ccc2nc(/C(C#N)=C\c3ccc(N4CCOCC4)o3)[nH]c2c1 | 456*
COCCNC(=O)C(OC(=O)CC1Sc2ccccc2NC1=O)c1ccccc1 (centres undefined) | 414*
c1cncc(CNc2nc(N3CCOCC3)nc(N3CCOCC3)n2)c1 | 3
COc1cc2oc3ccccc3c2cc1N(CC(=O)N1CCCCC1)S(=O)(=O)c1ccc(C)cc1 | 3
O=C(COc1ccc(Cl)cc1)Nc1ccccc1C(=O)NCc1ccco1 | 438*
Cn1c(=O)[nH]c(=O)c2c1nc(CN1CCN(c3ccc(F)cc3)CC1)n2CCc1ccccc1 | 329
CC(=O)c1c(C)oc2c1C(=O)c1ccccc1C2=O | 4
CCN(CC)c1ccc2c(c1)oc(=O)c1c(Cl)cc(=O)oc12 | 219
CCC(Sc1nc(N)cc(N)n1)C(=O)O (centres undefined) | -5
Cc1oc(/N=C/c2ccc(O)cc2O)c(C#N)c1C | 0
CC(=O)N(c1nc(CCl)cs1)c1c(C)cc(C)cc1C | 3
COc1ccc(-c2nc3cc(NC(=O)c4ccc5c(c4)OCO5)ccc3o2)cc1 | -9
O=C(CCn1nnc2ccccc21)N/N=C\Cc1ccccc1 | 7
CCn1c(CC(=O)Nc2ccccc2)nnc1SCC(=O)Nc1ccccc1C(=O)OC | -8
SMILES | Insulin prom act
COc1ccc(CCn2ccc(O)c(Cc3c(F)cccc3Cl)c2=O)cc1OC | 0
COc1cc(C(=O)Nc2c(C)cc(C)cc2C)c([N+](=O)[O-])cc1OC | -7
O=C(OCc1c(Cl)cccc1Cl)c1cccnc1 | -6
S=C(Nc1ccccc1)N1CCCCCCC1 | 7
Cc1ccc(N/C(C(Cl)=C(Cl)Cl)=C(/Cl)[N+](=O)[O-])c(C)c1 | -8
C=CCn1c(=O)n(C(=O)OCC)c2cc(Br)ccc21 | 0
O=C(COC(=O)c1ccc2ccccc2n1)c1ccccc1 | 0
CCOc1ccc(CC(=O)OCn2nnc3ccccc3c2=O)cc1 | -9
CC(=O)Nc1ccc(Nc2cc(C)nc3c(-c4ccccc4)cnn23)cc1 | -75
Cc1nc(SCC(=O)Nn2c(-c3ccccc3)nc3ccccc3c2=O)n[nH]1 | -3
CCN(CC)c1ccc(/C=C2\C(=O)c3ccc(C(=O)O)cc3C2=O)cc1 | 0
COc1ccc(C(=O)N2CCC(c3ccccc3)CC2)c(OC)c1OC | 6
CCC(=O)Nc1ccc(Cl)c(NC(=O)c2ccc(Br)o2)c1 | 334
O=C(NC(=S)Nc1nc2ccccc2s1)c1cccs1 | -7
COCCSc1nnc(NC(=O)c2cc(C(=O)OC)cc([N+](=O)[O-])c2)s1 | 7
Cc1nc([N+](=O)[O-])c(C(=O)OCc2ccccc2F)n1C | 6
O=C(NCCc1ccccc1)c1cc(=O)c2ccccc2o1 | -6
COc1ccc(NC(=O)[C@@H](NC(=O)c2ccccc2)C(C)C)cc1S(=O)(=O)N1CCCCC1 | -7
COc1ccc(-c2c(C#N)c(N)nc3c2CCCC3)cc1OC | 256
CCCN(CCC)S(=O)(=O)c1ccc(NC(=O)c2cc(C(=O)OC)cc([N+](=O)[O-])c2)cc1 | 0
COCCN(C(=S)Nc1ccc(C(C)C)cc1)C(C)c1cccs1 (centres undefined) | 7
CC(=O)Oc1ccc(N2C(=O)C3C4C=CC(C5CC45)C3C2=O)cc1[N+](=O)[O-] (centres undefined) | -6
Fc1cc(F)cc(NC(=S)Nc2ccccc2N2CCOCC2)c1 | -9
O=C(NCc1ccccc1)c1ccc(CN2CCOCC2)cc1 | 7
Nc1ccc2c(c1)C(=O)C(=O)c1ccccc1-2 | 239*
SMILES | Insulin prom act
N#Cc1cc(-c2ccccc2)c[nH]c1=O | 0
NS(=O)(=O)c1ccc(CCNC(=O)COC(=O)/C=C/c2ccccc2Cl)cc1 | 9
O=C(CCCN1C(=O)c2ccccc2C1=O)NCc1cccnc1 | 473*
CCS(=O)(=O)c1ccc(O)c(NC(=O)c2cc(OC)c(OC)c(OC)c2)c1 | 0
O=C(NCC1CCCO1)C1c2ccccc2C(=O)N1C1CCCCCCC1 (centres undefined) | 0
NS(=O)(=O)c1ccc(NC(=S)Nc2ccc(F)c(F)c2)cc1 | 8

Screens: PubChem, Columbia University Molecular Screening Center
